According to publication PMC11348385 (RSC Advances, 2024):
Where “and” joins values, the source holds several entries; their conditions need not be identical. Equal values may be shown once. Values belong to the compound of their own block, whether it stands above or below them.

Key:
VEGFR-2 = VEGFR-2 (Homo sapiens, UniProt P35968); experiment: In vitro VEGFR-2 kinase assay; assay type: biochemical
MCF-7 cell line = experiment: MTT colorimetric cytotoxicity assay, MCF-7; assay type: cell-based, human; details: for IC50: Homo sapiens, MCF7, 72 h, read-out: IC50 MCF-7; for Selectivity index: folds more toxic regarding MCF-7 than VERO cells: VERO vs MCF-7; for selectivity class against MCF-7: high SI ≥ 5, moderate SI > 2, low SI < 2, vs VERO
HepG2 cell line = experiment: MTT colorimetric cytotoxicity assay, HepG2; assay type: cell-based, human; details: for IC50: Homo sapiens, HepG2, 72 h, read-out: IC50 HepG2; for Selectivity index: folds toxic in HepG2 than in VERO cells: VERO vs HepG2; for selectivity class against HepG2: high SI ≥ 5, moderate SI > 2, low SI < 2, vs VERO
Bcl-2 = Bcl-2 expression level in MCF-7 cells; assay type: cell-based, human; details: MCF-7, IC50 of 4b, 24 h, mean ± SEM
BAX/Bcl-2 ratio = BAX/Bcl-2 ratio in MCF-7 cells; assay type: cell-based, human; details: MCF-7, IC50 of 4b
In short: (§1)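 Test compound given to MCF-7 cells for 24 h; Bax and Bcl-2 expression levels then determined. Each is expressed as fold change versus untreated control cells, and the Bax/Bcl-2 ratio is calculated from these fold changes.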

MCF-7 cells [1] = experiment: Cell cycle distribution; assay type: cell-based, human; details: MCF-7, 2.3 μM 4b, 24 h, mean ± SEM
In short: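 MCF-7 cells treated with 2.3 μM test compound for 24 h, harvested and stained with propidium iodide. DNA content was analysed for distribution across G1, S and G2/M phases, with an untreated control alongside. Values are mean ± SEM of three independent experiments.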

MCF-7 cells [2] = experiment: Annexin V / propidium iodide double staining apoptosis assay; assay type: cell-based, human; details: MCF-7, IC50 of 4b, 24 h
BAX = BAX expression level in MCF-7 cells; assay type: cell-based, human; details: MCF-7, IC50 of 4b
In short: as §1

VEGFR-2, sequence (P35968 20-1356): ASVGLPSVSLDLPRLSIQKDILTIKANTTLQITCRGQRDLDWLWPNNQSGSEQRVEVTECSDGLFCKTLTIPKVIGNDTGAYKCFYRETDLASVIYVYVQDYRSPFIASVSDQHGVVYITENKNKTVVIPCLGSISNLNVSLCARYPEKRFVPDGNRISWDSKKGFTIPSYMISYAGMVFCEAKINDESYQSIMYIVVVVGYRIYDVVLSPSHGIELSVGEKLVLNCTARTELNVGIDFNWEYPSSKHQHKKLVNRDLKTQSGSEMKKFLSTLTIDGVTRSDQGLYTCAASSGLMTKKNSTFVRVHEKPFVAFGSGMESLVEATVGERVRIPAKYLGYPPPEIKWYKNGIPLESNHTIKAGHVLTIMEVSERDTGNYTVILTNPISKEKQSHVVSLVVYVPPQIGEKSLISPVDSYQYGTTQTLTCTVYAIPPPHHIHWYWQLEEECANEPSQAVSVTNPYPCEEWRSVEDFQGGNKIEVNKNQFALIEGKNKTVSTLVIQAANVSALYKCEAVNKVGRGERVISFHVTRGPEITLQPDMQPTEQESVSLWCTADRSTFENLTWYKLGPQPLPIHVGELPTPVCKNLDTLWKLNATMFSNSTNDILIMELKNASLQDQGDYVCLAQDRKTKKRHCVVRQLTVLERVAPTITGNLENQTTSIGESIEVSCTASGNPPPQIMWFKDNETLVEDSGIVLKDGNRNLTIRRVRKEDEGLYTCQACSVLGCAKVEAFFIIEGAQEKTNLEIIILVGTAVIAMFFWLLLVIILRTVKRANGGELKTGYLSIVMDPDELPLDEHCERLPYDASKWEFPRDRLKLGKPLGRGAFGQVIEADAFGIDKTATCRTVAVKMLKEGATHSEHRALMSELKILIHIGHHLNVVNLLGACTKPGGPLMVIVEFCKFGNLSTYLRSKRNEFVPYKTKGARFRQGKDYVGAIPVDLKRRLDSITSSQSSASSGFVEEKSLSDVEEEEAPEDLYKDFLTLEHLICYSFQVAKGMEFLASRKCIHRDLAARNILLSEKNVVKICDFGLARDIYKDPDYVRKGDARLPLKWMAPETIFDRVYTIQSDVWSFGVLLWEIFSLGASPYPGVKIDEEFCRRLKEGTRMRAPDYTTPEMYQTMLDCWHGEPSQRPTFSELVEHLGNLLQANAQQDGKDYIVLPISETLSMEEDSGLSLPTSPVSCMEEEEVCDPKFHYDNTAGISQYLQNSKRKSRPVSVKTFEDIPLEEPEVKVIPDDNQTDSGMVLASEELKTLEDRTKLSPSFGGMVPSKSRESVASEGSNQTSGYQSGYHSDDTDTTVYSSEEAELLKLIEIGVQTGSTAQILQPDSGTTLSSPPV

Compound: Oc1ccccc1C1CC(c2ccc(Nc3nnc(-c4ccc(Cl)cc4)c4ccccc34)cc2)=NN1 (stereo not drawn) [Compound 3c, 2-(3-[4-{(4-[4-Chlorophenyl]phthalazin-1-yl)amino}phenyl]-4,5-dihydro-1H-pyrazol-5-yl)phenol]
- IC50 (VEGFR-2): 840 ± 50 nM
- IC50 (MCF-7 cell line): 880 ± 30 nM
- Selectivity index: folds more toxic regarding MCF-7 than VERO cells (MCF-7 cell line): 4.67 folds
- selectivity class against MCF-7 (MCF-7 cell line): moderate selectivity
- IC50 (HepG2 cell line): 1250 ± 20 nM
- Selectivity index: folds toxic in HepG2 than in VERO cells (HepG2 cell line): 3.29 folds
- selectivity class against HepG2 (HepG2 cell line): moderate selectivity

Compound: COc1ccc(C2CC(c3ccc(Nc4nnc(-c5ccc(Cl)cc5)c5ccccc45)cc3)=NN2)cc1 (stereo not drawn) [Compound 3e, 4-(4-Chlorophenyl)-N-(4-[5-{4-methoxyphenyl}-4,5-dihydro-1H-pyrazol-3-yl]phenyl)phthalazin-1-amine]
- IC50 (VEGFR-2): 120 ± 20 nM
- IC50 (MCF-7 cell line): 80 ± 10 nM
- Selectivity index: folds more toxic regarding MCF-7 than VERO cells (MCF-7 cell line): 40.25 folds
- Selectivity index: folds toxic in HepG2 than in VERO cells (HepG2 cell line): 16.95 folds

Compound: Clc1ccc(-c2nnc(Nc3ccc(C4=NNC(c5ccccc5)C4)cc3)c3ccccc23)cc1 (stereo not drawn) [Compound 3a, 4-(4-Chlorophenyl)-N-(4-(5-phenyl-4,5-dihydro-1H-pyrazol-3-yl)phenyl)phthalazin-1-amine]
- IC50 (VEGFR-2): 1250 ± 50 nM
- IC50 (MCF-7 cell line): 1160 ± 10 nM
- Selectivity index: folds more toxic regarding MCF-7 than VERO cells (MCF-7 cell line): 4.09 folds
- selectivity class against MCF-7 (MCF-7 cell line): moderate selectivity
- IC50 (HepG2 cell line): 1270 ± 30 nM
- Selectivity index: folds toxic in HepG2 than in VERO cells (HepG2 cell line): 3.74 folds
- selectivity class against HepG2 (HepG2 cell line): moderate selectivity

Compound: CNC(=O)c1cc(Oc2ccc(NC(=O)Nc3ccc(Cl)c(C(F)(F)F)c3)cc2)ccn1 [Sorafenib, sorafenib, reference compound]
- IC50 (MCF-7 cell line): 50 ± 10 nM
- IC50 (HepG2 cell line): 30 ± 10 nM

Compound: Clc1ccc(-c2nnc(Nc3ccc(C4=NNC(c5ccc(Cl)cc5)C4)cc3)c3ccccc23)cc1 (stereo not drawn) [Compound 3b, 4-(4-Chlorophenyl)-N-(4-(5-(4-chlorophenyl)-4,5-dihydro-1H-pyrazol-3-yl)phenyl)phthalazin-1-amine]
- IC50 (VEGFR-2): 800 ± 50 nM
- IC50 (MCF-7 cell line): 830 ± 20 nM
- Selectivity index: folds more toxic regarding MCF-7 than VERO cells (MCF-7 cell line): 5.12 folds
- Selectivity index: folds toxic in HepG2 than in VERO cells (HepG2 cell line): 5.31 folds

Compound: S=c1nc(-c2ccc(Nc3nnc(-c4ccc(Cl)cc4)c4ccccc34)cc2)cc(-c2ccc(Cl)cc2)[nH]1 [Compound 5b, 6-(4-Chlorophenyl)-4-(4-[{4-(4-chlorophenyl)phthalazin-1-yl}amino]phenyl)pyrimidin-2(1H)-thione]
- IC50 (VEGFR-2): 130 ± 30 nM
- IC50 (MCF-7 cell line): 110 ± 10 nM
- Selectivity index: folds more toxic regarding MCF-7 than VERO cells (MCF-7 cell line): 28.64 folds
- IC50 (HepG2 cell line): 150 ± 10 nM
- Selectivity index: folds toxic in HepG2 than in VERO cells (HepG2 cell line): 21.00 folds

Compound: Oc1ccc(C2CC(c3ccc(Nc4nnc(-c5ccc(Cl)cc5)c5ccccc45)cc3)=NN2)cc1 (stereo not drawn) [Compound 3d, 4-(3-[4-{(4-[4-Chlorophenyl]phthalazin-1-yl)amino}phenyl]-4,5-dihydro-1H-pyrazol-5-yl)phenol]
- IC50 (VEGFR-2): 700 ± 50 nM
- IC50 (MCF-7 cell line): 740 ± 10 nM
- Selectivity index: folds more toxic regarding MCF-7 than VERO cells (MCF-7 cell line): 5.88 folds
- IC50 (HepG2 cell line): 150 nM
- Selectivity index: folds toxic in HepG2 than in VERO cells (HepG2 cell line): 29.00 folds

Compound: O=c1nc(-c2ccc(Nc3nnc(-c4ccc(Cl)cc4)c4ccccc34)cc2)cc(-c2ccc(Cl)cc2)[nH]1 [Compound 4b, 6-(4-Chlorophenyl)-4-(4-[{4-(4-chlorophenyl)phthalazin-1-yl}amino]phenyl)pyrimidin-2(1H)-one]
- Gene expression fold change Bcl-2 (Bcl-2): 0.374 ± 0.02
- IC50 (VEGFR-2): 90 ± 20 nM
- IC50 (MCF-7 cell line): 60 ± 10 nM
- Selectivity index: folds more toxic regarding MCF-7 than VERO cells (MCF-7 cell line): 50.00 folds
- boost of Bax/Bcl2 ratio compared to the control (BAX/Bcl-2 ratio): approximately 8 folds
- Gene expression fold change BAX/Bcl-2 ratio (BAX/Bcl-2 ratio; 24 h, mean ± SEM): 8.25 ± 0.71
- DNA content % G1 (MCF-7 cells [1]): 53.96 ± 2.15%
- DNA content % S (MCF-7 cells [1]): 39.12 ± 1.92%
- early apoptosis, folds over the control (MCF-7 cells [2]): more than 25 folds
- % Apoptosis Early (MCF-7 cells [2]; mean ± SEM): 15.06% and 15.06 ± 0.91%
- % Apoptosis Late (MCF-7 cells [2]; mean ± SEM): 6.72 ± 0.31%
- % Necrosis (MCF-7 cells [2]; mean ± SEM): 4.66% and 4.66 ± 0.19%
- boost of Bax level vs control (BAX): approximately 3 folds
- Gene expression fold change BAX (BAX; 24 h, mean ± SEM): 3.3282 ± 0.67
- IC50 (HepG2 cell line): 60 ± 10 nM
- Selectivity index: folds toxic in HepG2 than in VERO cells (HepG2 cell line): 50.00 folds

Continued, in another order:

- IC50 (VEGFR-2): 750 ± 50 nM
Compound: S=c1nc(-c2ccc(Nc3nnc(-c4ccc(Cl)cc4)c4ccccc34)cc2)cc(-c2ccccc2)[nH]1 [Compound 5a, 4-(4-[{4-(4-Chlorophenyl)phthalazin-1-yl}amino]phenyl)-6-phenylpyrimidin-2(1H)-thione]
- IC50 (MCF-7 cell line): 860 ± 10 nM
- Selectivity index: folds more toxic regarding MCF-7 than VERO cells (MCF-7 cell line): 4.79 folds
- selectivity class against MCF-7 (MCF-7 cell line): moderate selectivity
- IC50 (HepG2 cell line): 800 ± 20 nM
- Selectivity index: folds toxic in HepG2 than in VERO cells (HepG2 cell line): 5.15 folds

- IC50 (VEGFR-2): 150 ± 30 nM
Compound: O=c1nc(-c2ccc(Nc3nnc(-c4ccc(Cl)cc4)c4ccccc34)cc2)cc(-c2ccccc2)[nH]1 [Compound 4a, 4-(4-[{4-(4-Chlorophenyl)phthalazin-1-yl}amino]phenyl)-6-phenylpyrimidin-2(1H)-one]
- Selectivity index: folds more toxic regarding MCF-7 than VERO cells (MCF-7 cell line): 25.00 folds
- IC50 (HepG2 cell line): 290 ± 10 nM
- Selectivity index: folds toxic in HepG2 than in VERO cells (HepG2 cell line): 13.79 folds
